Measured values: BindingDB's records for doi:10.1021/jm300138g (Neuraxon, 2012)

Target: Sodium-dependent noradrenaline transporter (Homo sapiens, UniProt P23975)
Test: Displacement of [3H]nisoxetine from human NET expressed in CHO cells after 120 mins by scintillation counting
Procedure, shortened: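 Membranes from hNET-transfected CHO cells (20 μg protein) incubated 120 min at 4 °C with 1 nM [3H]nisoxetine in 50 mM Tris-HCl pH 7.4, 120 mM NaCl, 5 mM KCl. Nonspecific binding defined with 1 μM desipramine. Filtered on PEI-soaked GF/B and counted.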

Chain of Sodium-dependent noradrenaline transporter (P23975 whole entry): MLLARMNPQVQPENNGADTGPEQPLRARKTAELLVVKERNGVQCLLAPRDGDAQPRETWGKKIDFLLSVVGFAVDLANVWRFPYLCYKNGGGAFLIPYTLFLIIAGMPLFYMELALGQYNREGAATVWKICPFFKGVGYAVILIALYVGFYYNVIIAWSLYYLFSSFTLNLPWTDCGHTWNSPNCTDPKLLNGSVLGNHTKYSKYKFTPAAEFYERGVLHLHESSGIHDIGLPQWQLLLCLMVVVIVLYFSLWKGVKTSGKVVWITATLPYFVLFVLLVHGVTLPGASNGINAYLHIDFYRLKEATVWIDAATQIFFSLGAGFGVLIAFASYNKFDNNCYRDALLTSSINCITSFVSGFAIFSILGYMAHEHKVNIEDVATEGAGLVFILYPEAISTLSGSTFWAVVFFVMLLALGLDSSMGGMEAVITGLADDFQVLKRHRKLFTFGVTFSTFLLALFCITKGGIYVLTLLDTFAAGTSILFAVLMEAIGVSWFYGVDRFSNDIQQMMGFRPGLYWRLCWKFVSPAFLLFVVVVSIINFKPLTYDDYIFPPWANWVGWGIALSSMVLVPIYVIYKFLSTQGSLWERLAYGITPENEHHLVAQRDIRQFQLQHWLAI

For CN(C)C1CC=C(c2c[nH]c3ccc(N=C(N)c4cccs4)cc23)CC1 (stereo unspecified), the IC50 was 550 nM.
